Assay results taken from ChEMBL document CHEMBL5143609, “Enigmazole C: A Cytotoxic Macrocyclic Lactone and Its Ring-Opened Derivatives from a New Species of Homophymia Sponge” (2022).

Tests used:
Assay type in all cases: functional
Settings in all cases: for CC50: read-out: LC50 (the source's name)
MDA-MB-231 = experiment: Cytotoxicity against human MDA-MB-231 cells
In short: (§1)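 Cell-growth inhibition was tested in human tumor lines: A-549 lung carcinoma, HT-29 colorectal carcinoma, MDA-MB-231 breast adenocarcinoma and PSN-1 pancreatic adenocarcinoma. GI50 is the concentration giving 50% inhibition of cell growth, calculated by a literature procedure. TGI and LC50 endpoints were also reported.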

A549 = experiment: Cytotoxicity against human A549 cells; in short: as §1
HT-29 = experiment: Cytotoxicity against human HT-29 cells; in short: as §1
PSN1 = experiment: Cytotoxicity against human PSN1 cells; in short: as §1

Structure (SMILES) | GI50 (MDA-MB-231) [µM] | TGI (MDA-MB-231) [µM] | CC50 (MDA-MB-231) [µM] | GI50 (A549) [µM] | TGI (A549) [µM] | CC50 (A549) [µM] | GI50 (HT-29) [µM] | TGI (HT-29) [µM] | CC50 (HT-29) [µM] | GI50 (PSN1) [µM] | TGI (PSN1) [µM] | CC50 (PSN1) [µM]
C=C(C[C@@H](C)C[C@@H]1CC(=O)C=C(/C=C/CC[C@H](C)C(=O)O)O1)C[C@H](O)c1coc(/C=C(/C)[C@@H](C)OC)n1 | 4.1 | > 19 | > 19 | 1.4 | > 19 | > 19 | 1 | 3.7 | > 19 | 1.1 | > 19 | > 19
C=C1CC(C)CC2CC(=O)C=C(C[C@H](O)CC[C@H](C)C(=O)OC(c3coc(/C=C(/C)C(C)OC)n3)C1)O2 (some centres undefined) | > 19 | > 19 | > 19 | 9.9 | > 19 | > 19 | 18 | > 19 | > 19 | 8.7 | > 19 | > 19
